The values that follow come from ChEMBL document CHEMBL1134686, “Design, synthesis, SAR, and biological evaluation of highly potent benzimidazole-spaced phosphono-alpha-amino acid competitive NMDA antagonists of the AP-6 type” (J Med Chem, 2001).

One assay has as its system Mus musculus. In words: Functional NMDA antagonist activity was confirmed in vivo in mice (intraperitoneally) using an NMDA-induced lethality assay.
Assay [1] deals with Glutamate NMDA receptor. In words: Displacement of [3H]CPP from rat synaptic membrane glutamate NMDA receptor. A general note: In a radioligand displacement assay an active substance lowers the binding of a labelled ligand.
For assay [2], the target named is T1, Glutamate NMDA receptor (Rattus norvegicus) (UniProt P35439+Q00959+Q00960+Q00961+Q62645+Q8VHN2+Q9R1M7). In words: Affinity for the NMDA receptor site was assessed by its ability to displace [3H]TCP from its binding site in rat brain at a concentration of 100 uM. Format: tissue-based.
Assay [3] has as its target T1, Glutamate NMDA receptor (Rattus norvegicus). In words: Affinity for the NMDA receptor site was assessed by the ability to displace [3H]CPP from its binding site in rat synaptic membranes at a concentration of 100 uM. The format is cell membranes. The method, boiled down: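 Rat whole-brain crude synaptic membranes (Triton X-100 treated, frozen), in 50 mM Tris HCl pH 7.6, 0.2-0.5 mg protein. Triplicate incubation 15 min at 23 °C with 8 nM [³H]CPP. Nonspecific binding defined with 1.0 mM NMDA. Bound ligand separated by centrifugation at 48000g, then scintillation counting. Percent inhibition reported at 100 µM.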

For assay [4], the species on record is Rattus norvegicus. The assay is described as follows: Effect on the volume of infarcted brain tissue in rat. The format is functional. The method, boiled down:
(§1)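 Male Fisher-344 rats under isoflurane, with permanent occlusion of the distal MCA plus the ipsilateral common carotid; body temperature held at 37 °C. Single iv tail-vein bolus of 3 mg/kg in 0.9% NaCl, given 5 min post-occlusion. At 24 h, cresyl violet-stained forebrain sections were taken at 400 µm intervals. Infarct volume by image analysis, mean ± SE, n=27-28 per group.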

The target in assay [5] is Glutamate NMDA receptor. The assay is described as follows: Affinity for the NMDA receptor site was assessed by its ability to displace [3H]TCP from its binding site in rat brain. The format is tissue-based. The method, boiled down: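 Rat whole-brain crude synaptic membranes, resuspended in ice-cold 5.0 mM Tris HCl pH 7.4. Triplicate incubation 1 h at 25 °C with 2.5 nM [³H]TCP, 3 µM L-glutamate and 1 µM glycine. Nonspecific binding defined with 100 µM MK-801. Filtration on PEI-presoaked glass fiber filters, then scintillation counting. IC50 with 95% confidence limits from 5-10 concentrations.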

Assay [6] is filed under the species Rattus norvegicus. The assay is described as follows: Effect on the decrease in volume of infarcted brain tissue in rat. Format: functional. Put shortly: as §1
Setting [7] is: Mus musculus, ip, read-out: ED50.

Broadly, the ED50 is the dose that gives a 50% effect, or the effect in half of the subjects. `NC(Cc1nc2ccccc2n1CP(=O)(O)O)C(=O)O` (stereo in doubt; 8) [listing 1 of 2 here] gave a median effective dose (ED50) in the assay with Mus musculus of 7.91 mg/kg. What is called IC50 is the concentration that gives 50% inhibition. Low readings indicate higher potency, high ones lower potency. Usually inhibition stands for the share of the control response that was lost under treatment. Take `NC(Cc1nc2cc(C(F)(F)F)ccc2n1CP(=O)(O)O)C(=O)O` (stereo not given): the IC50 at Glutamate NMDA receptor [1] stood at 750 nM. The molecule further registered an inhibition in assay [2] of 40%. `NC(CCc1nc2ccccc2n1CP(=O)(O)O)C(=O)O` (single isomer, unassigned; (-)) had an IC50 on Glutamate NMDA receptor [1] of 6800 nM. Same read-out and setting: for `NC(CCc1nc2ccccc2n1CP(=O)(O)O)C(=O)O` (stereo in doubt; 10) the value was 5200 nM.

Take `Cc1cc2nc(CC(N)C(=O)O)n(CP(=O)(O)O)c2cc1C` (single isomer, unassigned; (-)): the inhibition in assay [3] turned out to be 99.7%; in assay [2], 88.5%. As to `NC(Cc1nc2ccccc2n1CP(=O)(O)O)C(=O)O` (stereo in doubt; 8) [listing 2 of 2 here], the inhibition was 30% in assay [3] and 29.1% in assay [2]. In turn, `N[C@H](Cc1nc2cc(Cl)ccc2n1CP(=O)(O)O)C(=O)O` had a Volume in the assay listed under Rattus norvegicus [4] of 51.3 mm**3. The 50% inhibitory concentration (IC50) at Glutamate NMDA receptor [5] was determined as 720 nM; at Glutamate NMDA receptor [1], 7.1 nM. Besides, the ED50 in the assay with Mus musculus (setting [7]) was found to be 0.13 mg/kg. The Decrease in the assay listed under Rattus norvegicus [6] is on record as 45%. For `O=C(O)C1CN(CCCP(=O)(O)O)CCN1` (stereo not given), the ED50 in the assay on Mus musculus (setting [7]) was determined as 1 mg/kg. With `NC(Cc1nc2cc(Cl)ccc2n1CP(=O)(O)O)C(=O)OCc1ccccc1` (stereo not given), the figures for the concentration for half-maximal inhibition (IC50) at Glutamate NMDA receptor [5] and on Glutamate NMDA receptor [1] were 46500 nM and 150 nM, respectively. Turning to `NC(Cc1nc2cc(Br)ccc2n1CP(=O)(O)O)C(=O)OCc1ccccc1` (stereo not given), the concentration for half-maximal inhibition (IC50) on Glutamate NMDA receptor [5] is 15500 nM; at Glutamate NMDA receptor [1] it was 56 nM. The ED50 with Mus musculus (setting [7]) was 0.47 mg/kg. For `NC(Cc1nc2cccc(Cl)c2n1CP(=O)(O)O)C(=O)O` (single isomer, unassigned; (-)), the inhibition was 73% in assay [3] and 28.1% in assay [2]. Take `NC(Cc1nc2ccccc2n1CCP(=O)(O)O)C(=O)O` (single isomer, unassigned; (-)): the inhibition was 39% in assay [3] and 9.5% in assay [2]. The corresponding values for `CCOC(=O)C(N)Cc1nc2ccccc2n1CP(=O)(O)O` (single isomer, unassigned; (-)) are 61% and 0%. For the molecule `NC(CCCCCP(=O)(O)O)C(=O)O` (stereo not given) [AP-7], in the assay with Mus musculus (setting [7]), the ED50 amounted to 37.6 mg/kg. For the molecule `NC(Cc1nc2c(Cl)cccc2n1CP(=O)(O)O)C(=O)O` (single isomer, unassigned; (-)), the inhibition in assay [3] was 81%. As for `NC(Cc1nc2ccccc2n1CP(=O)(O)O)C(=O)O` (single isomer, unassigned; (-)), the IC50 is 11100 nM at Glutamate NMDA receptor [5] and 77 nM on Glutamate NMDA receptor [1]. Moreover, the median effective dose (ED50) in the assay with Mus musculus worked out at 2.04 mg/kg. As to `NC(Cc1nc2ccccc2n1CC(=O)O)C(=O)O` (single isomer, unassigned; (-)), the inhibition in assay [3] was found to be 30%; in assay [2], 9.5%. Turning to `NC(Cc1nc2ccc(Cl)cc2n1CP(=O)(O)O)C(=O)O` (single isomer, unassigned; (-)), the IC50 at Glutamate NMDA receptor [5] turned out to be 13600 nM; at Glutamate NMDA receptor [1], 22 nM. Besides, the ED50 with Mus musculus (setting [7]) was 2.56 mg/kg.

Consider `O=C(O)[C@@H]1C[C@H](CP(=O)(O)O)CCN1` [SELFOTEL], for which the ED50 with Mus musculus (setting [7]) stood at 0.6 mg/kg. Take `NC(Cc1nc2cc(Cl)c(Cl)cc2n1CP(=O)(O)O)C(=O)O` (single isomer, unassigned; (+)): the IC50 at Glutamate NMDA receptor [1] stood at 1000 nM. As to `NC(Cc1nc2cc(Cl)c(Cl)cc2n1CP(=O)(O)O)C(=O)O` (single isomer, unassigned; (-)), the median effective dose (ED50) in the assay on Mus musculus (setting [7]) turned out to be 2.58 mg/kg. Further, on Glutamate NMDA receptor [1], the half-maximal inhibitory concentration (IC50) was found to be 18 nM.
